Laboratory results reported in ChEMBL document CHEMBL4732030, “Aloe-emodin derived azoles as a new structural type of potential antibacterial agents: design, synthesis, and evaluation of the action on membrane, DNA, and MRSA DNA isomerase” (RSC Med Chem, 2021).
Converted amounts (≈) assume the structure as drawn.

How the values were obtained:
Type in all cases: functional
Staphylococcus aureus [1] = assay: Antibacterial activity against methicillin resistant Staphylococcus aureus assessed as inhibition of bacterial growth after 24 hrs by microbroth dilution method
Summary of the method: (§1)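 Inoculum adjusted in sterile saline to 1×10^5 CFU. Compounds dissolved in DMSO as stock, then diluted in Mueller-Hinton broth as a two-fold series from 512 to 0.5 µg/mL (11 levels). Inoculated dilutions incubated at 37 °C for 24 h, and the MIC recorded.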

Enterococcus faecalis = assay: Antibacterial activity against Enterococcus faecalis assessed as inhibition of bacterial growth after 24 hrs by microbroth dilution method
Summary of the method: (§2)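 Bacterial inoculum set to 1×10^5 CFU with sterile saline. Test agents and reference drugs, from DMSO stocks, diluted in Mueller-Hinton broth to 512, 256, 128, 64, 32, 16, 8, 4, 2, 1 and 0.5 µg/mL. Inoculated dilutions incubated 37 °C for 24 h.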

Staphylococcus aureus [2] = assay: Antibacterial activity against Staphylococcus aureus assessed as inhibition of bacterial growth after 24 hrs by microbroth dilution method; summary of the method: as §2
Staphylococcus aureus [3] = assay: Antibacterial activity against Staphylococcus aureus ATCC 25923 assessed as inhibition of bacterial growth after 24 hrs by microbroth dilution method; summary of the method: as §2
Staphylococcus aureus [4] = assay: Antibacterial activity against Staphylococcus aureus ATCC 29213 assessed as inhibition of bacterial growth after 24 hrs by microbroth dilution method; summary of the method: as §1
Klebsiella pneumoniae = assay: Antibacterial activity against Klebsiella pneumoniae assessed as inhibition of bacterial growth after 24 hrs by microbroth dilution method; summary of the method: as §2
Escherichia coli [5] = assay: Antibacterial activity against Escherichia coli assessed as inhibition of bacterial growth after 24 hrs by microbroth dilution method; summary of the method: as §2
Escherichia coli [6] = assay: Antibacterial activity against Escherichia coli ATCC 25922 assessed as inhibition of bacterial growth after 24 hrs by microbroth dilution method; summary of the method: as §2
Pseudomonas aeruginosa [7] = assay: Antibacterial activity against Pseudomonas aeruginosa assessed as inhibition of bacterial growth after 24 hrs by microbroth dilution method; summary of the method: as §2
Pseudomonas aeruginosa [8] = assay: Antibacterial activity against Pseudomonas aeruginosa ATCC 27853 assessed as inhibition of bacterial growth after 24 hrs by microbroth dilution method; summary of the method: as §2
Acinetobacter baumannii = assay: Antibacterial activity against Acinetobacter baumannii assessed as inhibition of bacterial growth after 24 hrs by microbroth dilution method; summary of the method: as §2
Staphylococcus aureus [9] = assay: Potency index, ratio of norfloxacin MIC to compound MIC for antibacterial activity against Staphylococcus aureus incubated for 24 hrs by microbroth dilution method

Row | SMILES | MIC (Staphylococcus aureus [1]) [µg/mL] | MIC (Enterococcus faecalis) [µg/mL] | MIC (Staphylococcus aureus [2]) [µg/mL] | MIC (Staphylococcus aureus [3]) [µg/mL] | MIC (Staphylococcus aureus [4]) [µg/mL] | MIC (Klebsiella pneumoniae) [µg/mL] | MIC (Escherichia coli [5]) [µg/mL] | MIC (Escherichia coli [6]) [µg/mL] | MIC (Pseudomonas aeruginosa [7]) [µg/mL] | MIC (Pseudomonas aeruginosa [8]) [µg/mL] | MIC (Acinetobacter baumannii) [µg/mL] | Ratio (Staphylococcus aureus [9])
1 | O=C1c2cccc(O)c2C(=O)c2c(O)cc(Cn3cnc4cc([N+](=O)[O-])ccc43)cc21 | 64 (≈ 154 µM) | 16 (≈ 38.5 µM) | 32 (≈ 77 µM) | 64 (≈ 154 µM) | 32 (≈ 77 µM) | 64 (≈ 154 µM) | 64 (≈ 154 µM) | 32 (≈ 77 µM) | 32 (≈ 77 µM) | 32 (≈ 77 µM) | 32 (≈ 77 µM) | –
2 | Cn1nnnc1SCc1cc(O)c2c(c1)C(=O)c1cccc(O)c1C2=O | 32 (≈ 86.9 µM) | 128 (≈ 347 µM) | 8 (≈ 21.7 µM) | 16 (≈ 43.4 µM) | 32 (≈ 86.9 µM) | 128 (≈ 347 µM) | 128 (≈ 347 µM) | 64 (≈ 174 µM) | 64 (≈ 174 µM) | 64 (≈ 174 µM) | 64 (≈ 174 µM) | 2
3 | O=C1c2cccc(O)c2C(=O)c2c(O)cc(Cn3ccnc3[N+](=O)[O-])cc21 | 32 (≈ 87.6 µM) | 32 (≈ 87.6 µM) | 32 (≈ 87.6 µM) | 32 (≈ 87.6 µM) | 32 (≈ 87.6 µM) | 64 (≈ 175 µM) | 64 (≈ 175 µM) | 32 (≈ 87.6 µM) | 64 (≈ 175 µM) | 64 (≈ 175 µM) | 64 (≈ 175 µM) | –
4 | Cn1ccnc1SCc1cc(O)c2c(c1)C(=O)c1cccc(O)c1C2=O | 128 (≈ 349 µM) | 128 (≈ 349 µM) | 128 (≈ 349 µM) | 256 (≈ 699 µM) | 128 (≈ 349 µM) | 128 (≈ 349 µM) | 128 (≈ 349 µM) | 128 (≈ 349 µM) | 128 (≈ 349 µM) | 64 (≈ 175 µM) | 32 (≈ 87.3 µM) | –
5 | O=C1c2cccc(O)c2C(=O)c2c(O)cc(Cn3nnc4ccccc43)cc21 | 32 (≈ 86.2 µM) | 32 (≈ 86.2 µM) | 128 (≈ 345 µM) | 256 (≈ 689 µM) | 32 (≈ 86.2 µM) | 128 (≈ 345 µM) | 128 (≈ 345 µM) | 32 (≈ 86.2 µM) | 128 (≈ 345 µM) | 64 (≈ 172 µM) | 16 (≈ 43.1 µM) | –
6 | O=C1c2cccc(O)c2C(=O)c2c(O)cc(Cn3cnc([N+](=O)[O-])c3)cc21 | 64 (≈ 175 µM) | 128 (≈ 350 µM) | 16 (≈ 43.8 µM) | 16 (≈ 43.8 µM) | 16 (≈ 43.8 µM) | 128 (≈ 350 µM) | 64 (≈ 175 µM) | 32 (≈ 87.6 µM) | 64 (≈ 175 µM) | 32 (≈ 87.6 µM) | 32 (≈ 87.6 µM) | –
7 | Cc1ccc2c(c1)ncn2Cc1cc(O)c2c(c1)C(=O)c1cccc(O)c1C2=O | 64 (≈ 166 µM) | 32 (≈ 83.2 µM) | 32 (≈ 83.2 µM) | 32 (≈ 83.2 µM) | 32 (≈ 83.2 µM) | 64 (≈ 166 µM) | 64 (≈ 166 µM) | 32 (≈ 83.2 µM) | 32 (≈ 83.2 µM) | 64 (≈ 166 µM) | 64 (≈ 166 µM) | –
8 | O=C1c2cccc(O)c2C(=O)c2c(O)cc(Cn3cnc4ccccc43)cc21 | 32 (≈ 86.4 µM) | 16 (≈ 43.2 µM) | 32 (≈ 86.4 µM) | 8 (≈ 21.6 µM) | 32 (≈ 86.4 µM) | 64 (≈ 173 µM) | 32 (≈ 86.4 µM) | 16 (≈ 43.2 µM) | 64 (≈ 173 µM) | 32 (≈ 86.4 µM) | 32 (≈ 86.4 µM) | –
9 | O=C1c2cccc(O)c2C(=O)c2c(O)cc(CCl)cc21 | 32 (≈ 111 µM) | 256 (≈ 887 µM) | 64 (≈ 222 µM) | 64 (≈ 222 µM) | 128 (≈ 443 µM) | 32 (≈ 111 µM) | 128 (≈ 443 µM) | 32 (≈ 111 µM) | 64 (≈ 222 µM) | 32 (≈ 111 µM) | 64 (≈ 222 µM) | –
